Results: ChEMBL document CHEMBL1153919, “Pyrano[2,3-e]isoindol-2-ones, new angelicin heteroanalogues” (Bioorg Med Chem Lett, 2009)
The source made the active and inactive calls. The rule behind the calls is not given here.

tested on: not listed separately; assay: Phototoxicity against human NCTC-2544 cells exposed to irradiation with 3.75 J/cm'2 UVA light prior to 72 hrs drug exposure by MTT assay; format: cell-based; conditions: NCTC-2544, light or radiation study
Outline: (§1)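 Phototoxicity panel: NCTC-2544 keratinocytes, LoVo adenocarcinoma, K562 and Jurkat leukemia cells. Cells with compound received UVA at 2.5 or 3.75 J/cm2. Cell growth was measured by MTT after 72 h of exposure. IC50 is the concentration inhibiting growth by 50%.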

Compound | IC50
O=c1ccc2c(o1)-c1cn(Cc3ccccc3)cc1CC2 | > 20 µM
Cn1cc2c(c1)-c1oc(=O)ccc1CC2 | > 20 µM
CCOC(=O)c1cc2c(oc1=O)-c1cn(-c3ccccc3)cc1CC2 | > 20 µM
CCOC(=O)c1[nH]c(C)c2c1CCc1cc(C(=O)OCC)c(=O)oc1-2 | > 20 µM
CCOC(=O)c1cc2c(oc1=O)-c1c(c(C(=O)OCC)n(Cc3ccccc3)c1C)CC2 | 10.9 µM

tested on: Jurkat; assay: Cytotoxicity against human Jurkat cells after 72 hrs by MTT assay; format: functional, cell-based; conditions: not given

Compound | IC50
O=c1ccc2c(o1)-c1cn(Cc3ccccc3)cc1CC2 | > 20 µM
Cn1cc2c(c1)-c1oc(=O)ccc1CC2 | > 20 µM
CCOC(=O)c1cc2c(oc1=O)-c1cn(-c3ccccc3)cc1CC2 | > 20 µM
CCOC(=O)c1[nH]c(C)c2c1CCc1cc(C(=O)OCC)c(=O)oc1-2 | > 20 µM
CCOC(=O)c1cc2c(oc1=O)-c1c(c(C(=O)OCC)n(Cc3ccccc3)c1C)CC2 | > 20 µM

tested on: not listed separately; assay: Phototoxicity against human NCTC-2544 cells exposed to irradiation with 2.5 J/cm'2 UVA light prior to 72 hrs drug exposure by MTT assay; format: cell-based; conditions: NCTC-2544, light or radiation study; outline: as §1

Compound | IC50
O=c1ccc2c(o1)-c1cn(Cc3ccccc3)cc1CC2 | > 20 µM
Cn1cc2c(c1)-c1oc(=O)ccc1CC2 | > 20 µM
CCOC(=O)c1cc2c(oc1=O)-c1cn(-c3ccccc3)cc1CC2 | > 20 µM
CCOC(=O)c1[nH]c(C)c2c1CCc1cc(C(=O)OCC)c(=O)oc1-2 | > 20 µM
CCOC(=O)c1cc2c(oc1=O)-c1c(c(C(=O)OCC)n(Cc3ccccc3)c1C)CC2 | 14.6 µM

tested on: Jurkat; assay: Induction of lipid peroxidation in 2.5 J/cm'2 UVA light irradiated human Jurkat cells at 10 uM by TBARS test; format: functional, cell-based; conditions: not given

Compound | Activity
CCOC(=O)c1cc2c(oc1=O)-c1c(c(C(=O)OCC)n(Cc3ccccc3)c1C)CC2 | Active

tested on: Jurkat; assay: Induction of lipid peroxidation in 2.5 J/cm'2 UVA light irradiated human Jurkat cells at 20 uM by TBARS test; format: functional, cell-based; conditions: not given

Compound | Activity
CCOC(=O)c1cc2c(oc1=O)-c1c(c(C(=O)OCC)n(Cc3ccccc3)c1C)CC2 | Active

tested on: not listed separately; assay: Cytotoxicity against human NCTC-2544 cells after 72 hrs by MTT assay; format: cell-based; conditions: NCTC-2544, 72 h

Compound | IC50
O=c1ccc2c(o1)-c1cn(Cc3ccccc3)cc1CC2 | > 20 µM
Cn1cc2c(c1)-c1oc(=O)ccc1CC2 | > 20 µM
CCOC(=O)c1cc2c(oc1=O)-c1cn(-c3ccccc3)cc1CC2 | > 20 µM
CCOC(=O)c1[nH]c(C)c2c1CCc1cc(C(=O)OCC)c(=O)oc1-2 | > 20 µM
CCOC(=O)c1cc2c(oc1=O)-c1c(c(C(=O)OCC)n(Cc3ccccc3)c1C)CC2 | > 20 µM

tested on: K562; assay: Cytotoxicity against human K562 cells after 72 hrs by MTT assay; format: functional, cell-based; conditions: K562, 72 h

Compound | IC50
O=c1ccc2c(o1)-c1cn(Cc3ccccc3)cc1CC2 | > 20 µM
Cn1cc2c(c1)-c1oc(=O)ccc1CC2 | > 20 µM
CCOC(=O)c1cc2c(oc1=O)-c1cn(-c3ccccc3)cc1CC2 | > 20 µM
CCOC(=O)c1[nH]c(C)c2c1CCc1cc(C(=O)OCC)c(=O)oc1-2 | > 20 µM
CCOC(=O)c1cc2c(oc1=O)-c1c(c(C(=O)OCC)n(Cc3ccccc3)c1C)CC2 | > 20 µM

tested on: Jurkat; assay: Cell cycle arrest in 2.5 J/cm'2 UVA light irradiated human Jurkat cells assessed as accumulation at subG1 phase at 5 uM after 24 hrs by DNA cytometry; format: functional; conditions: not given
Outline: (§2)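 Jurkat (T-cell leukemia) cells were UVA-irradiated at 2.5 J/cm2 in the presence of 5 µM compound. DNA content was analysed by flow cytometry 24 h after irradiation. Controls were non-irradiated cells and cells irradiated without compound. A representative experiment is shown, repeated two times.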

Compound | Activity
CCOC(=O)c1cc2c(oc1=O)-c1c(c(C(=O)OCC)n(Cc3ccccc3)c1C)CC2 | 17.2%

tested on: Jurkat; assay: Phototoxicity against human Jurkat cells exposed to irradiation with 2.5 J/cm'2 UVA light prior to 72 hrs drug exposure by MTT assay; format: functional, cell-based; conditions: light or radiation study; outline: as §1

Compound | IC50
O=c1ccc2c(o1)-c1cn(Cc3ccccc3)cc1CC2 | > 20 µM
Cn1cc2c(c1)-c1oc(=O)ccc1CC2 | > 20 µM
CCOC(=O)c1cc2c(oc1=O)-c1cn(-c3ccccc3)cc1CC2 | > 20 µM
CCOC(=O)c1[nH]c(C)c2c1CCc1cc(C(=O)OCC)c(=O)oc1-2 | > 20 µM
CCOC(=O)c1cc2c(oc1=O)-c1c(c(C(=O)OCC)n(Cc3ccccc3)c1C)CC2 | 8.2 µM

tested on: Jurkat; assay: Cell cycle arrest in 2.5 J/cm'2 UVA light irradiated human Jurkat cells assessed as accumulation at G2/M phase at 5 uM after 24 hrs by DNA cytometry; format: functional; conditions: not given; outline: as §2

Compound | Activity
CCOC(=O)c1cc2c(oc1=O)-c1c(c(C(=O)OCC)n(Cc3ccccc3)c1C)CC2 | 17.7%

tested on: LoVo; assay: Cytotoxicity against human LoVo cells after 72 hrs by MTT assay; format: functional, cell-based; conditions: not given

Compound | IC50
O=c1ccc2c(o1)-c1cn(Cc3ccccc3)cc1CC2 | > 20 µM
Cn1cc2c(c1)-c1oc(=O)ccc1CC2 | > 20 µM
CCOC(=O)c1cc2c(oc1=O)-c1cn(-c3ccccc3)cc1CC2 | > 20 µM
CCOC(=O)c1[nH]c(C)c2c1CCc1cc(C(=O)OCC)c(=O)oc1-2 | > 20 µM
CCOC(=O)c1cc2c(oc1=O)-c1c(c(C(=O)OCC)n(Cc3ccccc3)c1C)CC2 | > 20 µM

tested on: Jurkat; assay: Induction of lipid peroxidation in 2.5 J/cm'2 UVA light irradiated human Jurkat cells at 5 uM by TBARS test; format: functional, cell-based; conditions: not given

Compound | Activity
CCOC(=O)c1cc2c(oc1=O)-c1c(c(C(=O)OCC)n(Cc3ccccc3)c1C)CC2 | Active

tested on: Jurkat; assay: Cell cycle arrest in 2.5 J/cm'2 UVA light irradiated human Jurkat cells assessed as accumulation at G1 phase at 5 uM after 24 hrs by DNA cytometry; format: functional; conditions: not given; outline: as §2

Compound | Activity
CCOC(=O)c1cc2c(oc1=O)-c1c(c(C(=O)OCC)n(Cc3ccccc3)c1C)CC2 | 44.7%

tested on: K562; assay: Phototoxicity against human K562 cells exposed to irradiation with 2.5 J/cm'2 UVA light prior to 72 hrs drug exposure by MTT assay; format: functional, cell-based; conditions: K562, light or radiation study; outline: as §1

Compound | IC50
O=c1ccc2c(o1)-c1cn(Cc3ccccc3)cc1CC2 | > 20 µM
Cn1cc2c(c1)-c1oc(=O)ccc1CC2 | > 20 µM
CCOC(=O)c1cc2c(oc1=O)-c1cn(-c3ccccc3)cc1CC2 | > 20 µM
CCOC(=O)c1[nH]c(C)c2c1CCc1cc(C(=O)OCC)c(=O)oc1-2 | > 20 µM
CCOC(=O)c1cc2c(oc1=O)-c1c(c(C(=O)OCC)n(Cc3ccccc3)c1C)CC2 | 7.5 µM

tested on: LoVo; assay: Phototoxicity against human LoVo cells exposed to irradiation with 3.75 J/cm'2 UVA light prior to 72 hrs drug exposure by MTT assay; format: functional, cell-based; conditions: light or radiation study; outline: as §1

Compound | IC50
O=c1ccc2c(o1)-c1cn(Cc3ccccc3)cc1CC2 | > 20 µM
Cn1cc2c(c1)-c1oc(=O)ccc1CC2 | > 20 µM
CCOC(=O)c1cc2c(oc1=O)-c1cn(-c3ccccc3)cc1CC2 | > 20 µM
CCOC(=O)c1[nH]c(C)c2c1CCc1cc(C(=O)OCC)c(=O)oc1-2 | > 20 µM
CCOC(=O)c1cc2c(oc1=O)-c1c(c(C(=O)OCC)n(Cc3ccccc3)c1C)CC2 | 9.6 µM

tested on: Jurkat; assay: Phototoxicity against human Jurkat cells exposed to irradiation with 3.75 J/cm'2 UVA light prior to 72 hrs drug exposure by MTT assay; format: functional, cell-based; conditions: light or radiation study; outline: as §1

Compound | IC50
O=c1ccc2c(o1)-c1cn(Cc3ccccc3)cc1CC2 | > 20 µM
Cn1cc2c(c1)-c1oc(=O)ccc1CC2 | > 20 µM
CCOC(=O)c1cc2c(oc1=O)-c1cn(-c3ccccc3)cc1CC2 | > 20 µM
CCOC(=O)c1[nH]c(C)c2c1CCc1cc(C(=O)OCC)c(=O)oc1-2 | > 20 µM
CCOC(=O)c1cc2c(oc1=O)-c1c(c(C(=O)OCC)n(Cc3ccccc3)c1C)CC2 | 7.2 µM

tested on: LoVo; assay: Phototoxicity against human LoVo cells exposed to irradiation with 2.5 J/cm'2 UVA light prior to 72 hrs drug exposure by MTT assay; format: functional, cell-based; conditions: light or radiation study; outline: as §1

Compound | IC50
O=c1ccc2c(o1)-c1cn(Cc3ccccc3)cc1CC2 | > 20 µM
Cn1cc2c(c1)-c1oc(=O)ccc1CC2 | > 20 µM
CCOC(=O)c1cc2c(oc1=O)-c1cn(-c3ccccc3)cc1CC2 | > 20 µM
CCOC(=O)c1[nH]c(C)c2c1CCc1cc(C(=O)OCC)c(=O)oc1-2 | > 20 µM
CCOC(=O)c1cc2c(oc1=O)-c1c(c(C(=O)OCC)n(Cc3ccccc3)c1C)CC2 | 10.5 µM

tested on: Jurkat; assay: Cell cycle arrest in 2.5 J/cm'2 UVA light irradiated human Jurkat cells assessed as accumulation at S phase at 5 uM after 24 hrs by DNA cytometry; format: functional; conditions: not given; outline: as §2

Compound | Activity
CCOC(=O)c1cc2c(oc1=O)-c1c(c(C(=O)OCC)n(Cc3ccccc3)c1C)CC2 | 37.6%

tested on: K562; assay: Phototoxicity against human K562 cells exposed to irradiation with 3.75 J/cm'2 UVA light prior to 72 hrs drug exposure by MTT assay; format: functional, cell-based; conditions: K562, light or radiation study; outline: as §1

Compound | IC50
O=c1ccc2c(o1)-c1cn(Cc3ccccc3)cc1CC2 | > 20 µM
Cn1cc2c(c1)-c1oc(=O)ccc1CC2 | > 20 µM
CCOC(=O)c1cc2c(oc1=O)-c1cn(-c3ccccc3)cc1CC2 | > 20 µM
CCOC(=O)c1[nH]c(C)c2c1CCc1cc(C(=O)OCC)c(=O)oc1-2 | > 20 µM
CCOC(=O)c1cc2c(oc1=O)-c1c(c(C(=O)OCC)n(Cc3ccccc3)c1C)CC2 | 7.3 µM
